Compound activity as filed in PubChem.
An excerpt weighted towards active compounds, which were near 2.6% of everything screened.
SENP7 block = SENP7 protease inhibition | Q9BQF6 | recombinant SENP7, Z-RLRGG-aminoluciferin luminescence, 40 min | inhibition, % at 5 µM | 330,000 compounds, 1.5% hits;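 active means inhibition above about 50% at the single test dose, limit read from the data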
Platelet DG rel = platelet dense granule release activity; human platelet-rich plasma, SFLLRN dense granule ATP release, luminescence; inhibition, %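 (compounds screened at 7.5 µM in platelet-rich plasma)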; 300,000 compounds, 0.22% hits;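 active means mean replicate score, as percent of positive control, at or above 50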
SENP8 block-1 = blocks human SENP8 cleavage of Nedd8 substrate; recombinant SENP8, Nedd8 substrate fluorescence; inhibition, % at 20 µM; 360,000 compounds, 0.64% hits; AID 602440; in the data active means inhibition mostly above about 40%, no sharp cut-off; inactive means mostly below about 27%
Target sequence (Q96LD8 whole entry, looked up): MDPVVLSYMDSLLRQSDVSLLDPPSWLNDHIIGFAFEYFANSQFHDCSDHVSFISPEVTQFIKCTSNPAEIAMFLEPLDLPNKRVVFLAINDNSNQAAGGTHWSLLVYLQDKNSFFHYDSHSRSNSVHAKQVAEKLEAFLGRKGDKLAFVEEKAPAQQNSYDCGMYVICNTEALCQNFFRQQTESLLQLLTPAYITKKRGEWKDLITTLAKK
SENP6 block = SENP6 protease inhibition. Recombinant SENP6 catalytic domain, aminoluciferin luminescence. inhibition, % at 10 µM. 330,000 compounds, 1.8% hits. AID 2599;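 active means inhibition above about 50% at the single tested dose, limit read from the data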
SENP1 inh = blocks the human SENP1 SUMO protease catalytic domain | recombinant SENP1 catalytic domain, CyPet-SUMO1-YPet FRET cleavage | inhibition, % at 10 µM | 360,000 compounds, 0.21% hits;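 active means inhibition at least 30% at 10 µM, raw YFP signal under a set limit, fluorescence ratio 0.5 to 1.5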
Target sequence (Q9P0U3 419-644 limits assumed): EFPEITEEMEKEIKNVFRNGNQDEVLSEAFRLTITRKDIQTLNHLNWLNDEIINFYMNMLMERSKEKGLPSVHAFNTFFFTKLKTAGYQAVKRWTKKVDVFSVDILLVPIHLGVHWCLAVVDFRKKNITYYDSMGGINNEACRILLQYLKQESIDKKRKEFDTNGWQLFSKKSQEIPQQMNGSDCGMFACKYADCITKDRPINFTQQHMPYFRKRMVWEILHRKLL
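Assay system: hSENP1 catalytic domain, recombinant. Amount: SENP1 enzyme, 20 pM final. Schedule: 50 min reaction, RT, dark. Technique: FRET, CFP and YFP emission. Control set: no-enzyme wells low, DMSO-plus-enzyme wells high control.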
SENP8 block-2 = SENP8 protease inhibition | Q96LD8 | purified SENP8, Z-RLRGG-aminoluciferin cleavage, luminescence | inhibition, % at 10 µM | 330,000 compounds, 1.2% hits | AID 2540; in the data active means inhibition above about 50%
SENP8 conf = confirmation of human SENP8 protease inhibitors | shares compounds with SENP7 block | Recombinant SENP8, Z-RLRGG-aminoluciferin luminescence, 60 min | inhibition, % at 12.5 µM | 6,200 compounds, 40% hits | AID 488912;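 active means mean inhibition across replicates above about 50%, limit read from the data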
SENP6 conf = human SENP6 inhibition, confirmed; shares compounds with SENP7 block; recombinant SENP6, Z-RLRGG-aminoluciferin luminescence; inhibition, % at 12.5 µM; 6,200 compounds, 58% hits
SENP7 confirm = confirmation of human SENP7 protease inhibitors; shares compounds with SENP7 block; recombinant SENP7, Z-RLRGG-aminoluciferin luminescence, 40 min; inhibition, % at 12.5 µM; 6,200 compounds, 69% hits; AID 488917
Casp3 SENP sel = caspase-3 inhibition (SENP selectivity assay); shares compounds with SENP7 block; purified caspase-3, Z-DEVD-aminoluciferin luminescence, 60 min; inhibition, % at 12.5 µM; 6,200 compounds, 60% hits; AID 488918;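 active means mean inhibition above about 50%, limit read from the data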
Target sequence (P42574 28-227 limits assumed): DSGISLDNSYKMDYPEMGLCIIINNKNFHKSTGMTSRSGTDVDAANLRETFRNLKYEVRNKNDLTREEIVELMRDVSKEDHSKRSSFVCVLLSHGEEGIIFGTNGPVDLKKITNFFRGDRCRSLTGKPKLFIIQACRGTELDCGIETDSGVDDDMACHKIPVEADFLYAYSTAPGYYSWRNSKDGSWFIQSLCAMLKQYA
Luc interf = counter-screen for SENP inhibitors: luminescence interference; shares compounds with SENP7 block; Pre-incubated SENP8/Z-RLRGG-aminoluciferin, luciferase luminescence interference; inhibition, % at 12.5 µM; 6,200 compounds, 39% hits;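 active means mean inhibition above about 50% when retested at one dose, limit read from the data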
Of the large screens only hits and unclear results are named; the others gave an inactive call (follow-up assays come after a bar, where shown).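 How the source made its calls, unless noted: active means mean inhibition above about 50% in the one-dose retest (limit read from the data); inactive means the rest.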

CCOC(=O)Cn1c(=O)oc2cc(S(=O)(=O)NC(C)c3ccccc3)ccc21 (stereo not drawn)	none
NC(=O)c1ccccc1OCC(=O)Nc1ccc(Cl)c(Cl)c1	SENP6 block 52 | SENP8 conf inactive | SENP6 conf inactive | SENP7 confirm 64 | Casp3 SENP sel inactive | Luc interf inactive
Cc1ccc(/C=N/N=C/c2ccc(C)s2)s1	SENP7 block 63, SENP6 block 77 | SENP8 conf inactive | SENP6 conf 60 | SENP7 confirm 82 | Casp3 SENP sel inactive | Luc interf inactive
CC(=C/c1ccccc1)/C=N/NC(=O)c1cccs1	SENP7 block 79, SENP6 block 83, SENP8 block-2 75 | SENP8 conf inactive | SENP6 conf 80 | SENP7 confirm 96 | Casp3 SENP sel 70 | Luc interf inactive
Cc1cccc(C(=O)Nc2sc(-c3ccccc3)cc2C(=O)O)c1	SENP6 block 85, SENP8 block-2 65 | SENP8 conf 78 | SENP6 conf 75 | SENP7 confirm 72 | Casp3 SENP sel inactive | Luc interf 84
COc1ccccc1CCn1c(N)c(C#N)c2nc3ccccc3nc21	SENP6 block 50.8 | SENP8 conf inactive | SENP6 conf inactive | SENP7 confirm inactive | Casp3 SENP sel inactive | Luc interf inactive
S=C(Nc1ccc(Cl)cc1)c1nc2ccccc2[nH]1	SENP6 block 59 | SENP8 conf inactive | SENP6 conf inactive | SENP7 confirm 92 | Casp3 SENP sel 71 | Luc interf inactive
Fc1ccccc1-c1nc(-c2ccncc2)no1	SENP7 block 84, SENP6 block 85, SENP8 block-2 77 | SENP8 conf 82 | SENP6 conf 84 | SENP7 confirm 98 | Casp3 SENP sel 90 | Luc interf 72
O=C(CCCc1ccccc1)NCc1ccc(Cl)cc1	none
O=C(Nc1ccccn1)c1ccc2c(c1)OCCO2	SENP7 block 80, SENP8 block-2 61 | SENP8 conf inactive | SENP6 conf 70 | SENP7 confirm 92 | Casp3 SENP sel 89 | Luc interf 72
Cc1ccc(-n2c(-c3ccncc3)nnc2-c2ccco2)cc1	none
Cc1sc(NC(=O)/C=C/c2ccco2)c(C(=O)O)c1C	SENP6 block 73 | SENP8 conf 72 | SENP6 conf 69 | SENP7 confirm 88 | Casp3 SENP sel 85 | Luc interf inactive
Nc1cc(C2CCCC2)nn1-c1ccccc1	SENP6 block 62 | SENP8 conf inactive | SENP6 conf inactive | SENP7 confirm 77 | Casp3 SENP sel 81 | Luc interf 55
CC(C)CC1(C)N=C(c2ccccc2)C(=S)N1 (stereo not drawn)	none (no result: SENP7 block, SENP6 block, SENP8 block-2)
c1ccc(C2CSc3ccccc3N2)cc1 (stereo not drawn)	SENP6 block 71.6 | SENP8 conf inactive | SENP6 conf inactive | SENP7 confirm inactive | Casp3 SENP sel inactive | Luc interf inactive
COc1cccc(/C=N/NC(=O)c2ccccc2NC(=O)c2ccco2)c1OC	none
O=C1c2ccccc2-c2nc3ccccc3cc21	SENP7 block 90, SENP6 block 91, SENP8 block-2 86 | SENP8 conf inactive | SENP6 conf 88 | SENP7 confirm 99 | Casp3 SENP sel 86 | Luc interf 70
Cc1cccnc1C(NC(=O)C1CCN(Cc2ccc(Oc3ccccc3)cc2)CC1)c1ccc(F)cc1 (stereo not drawn)	none (no result: SENP7 block, Platelet DG rel, SENP6 block, SENP8 block-2)
Cc1nn2cc(-c3ccc(-c4ccccc4)cc3)nc2s1	SENP7 block 58 | SENP8 conf inactive | SENP6 conf inactive | SENP7 confirm inactive | Casp3 SENP sel inactive | Luc interf inactive
O=C(CNc1cccc2ccccc12)N/N=C/c1ccccn1	SENP6 block 83, SENP8 block-2 71 | SENP8 conf inactive | SENP6 conf inactive | SENP7 confirm inactive | Casp3 SENP sel inactive | Luc interf inactive
C/C(=N\NC(=O)CCc1ccccc1)C1C(=O)c2ccccc2C1=O	none
C/C(=N\Nc1ccc(S(=O)(=O)Nc2ccc(Cl)cc2)cc1[N+](=O)[O-])c1ccc(N2CCOCC2)cc1	none
Cc1ccc(C(=O)N2CCc3ccccc32)o1	SENP7 block 91, SENP6 block 91, SENP8 block-2 88 | SENP8 conf 91 | SENP6 conf 91 | SENP7 confirm 98 | Casp3 SENP sel 95 | Luc interf 89
O=C(Nc1ccccn1)c1ccc2c(c1)OCO2	SENP7 block 73, SENP8 block-2 52 | SENP8 conf inactive | SENP6 conf 66 | SENP7 confirm 92 | Casp3 SENP sel 90 | Luc interf 70
COc1ccc(CCC(=O)OCc2csc(CC(=O)Nc3ccc(C)cc3)n2)cc1OC	none (no result: Platelet DG rel)
Cc1ccc(/C=N/NC(=O)CNC(=O)c2cccs2)o1	none
O=c1oc(CCCO)cc2ccc(/C=C/c3cccc([N+](=O)[O-])c3)cc12	SENP7 block 61.2 (no result: Platelet DG rel) | SENP8 conf inactive | SENP6 conf inactive | SENP7 confirm inactive | Casp3 SENP sel inactive | Luc interf inactive
COc1ccc(C(=O)Nc2cc(Cl)ccc2OC(=O)c2ccc(OC)cc2)cc1	SENP7 block 55, SENP6 block 57 | SENP8 conf inactive | SENP6 conf inactive | SENP7 confirm inactive | Casp3 SENP sel 54 | Luc interf inactive
CCN(CC)S(=O)(=O)c1cccc(NC(=O)/C=C/c2ccc([N+](=O)[O-])cc2)c1	none
Nc1nc2ccccc2n1C(=O)c1ccccc1	SENP7 block 96, SENP6 block 96, SENP8 block-2 86 | SENP8 conf 70 | SENP6 conf 93 | SENP7 confirm 100 | Casp3 SENP sel 96 | Luc interf inactive
Oc1ccc(N=Nc2ccc(Br)cc2)c(O)c1	SENP7 block 88.6, SENP6 block 98.8, SENP8 block-2 95.6 | SENP8 conf 92.9 | SENP6 conf 92.9 | SENP7 confirm 98.3 | Casp3 SENP sel 71.7 | Luc interf 82.1
CCc1ccccc1NC(=O)CCNC(=O)Cn1ccc2ccccc2c1=O	none
Cc1cccc(NC(=O)C2CCN(S(=O)(=O)c3cccc4nonc34)CC2)c1	none
